Source: ChEMBL document CHEMBL1157264, “Hispidin derivatives from the mushroom Inonotus xeranticus and their antioxidant activity” (J Nat Prod, 2006)
The source made the active and inactive calls. The rule behind the calls is not given here.

Key:
Type in all cases: functional
[1] = test system: Radical scavenging activity; assay: Antioxidant activity assessed as DPPH radical scavenging activity for 20 mins by ELISA
Method in brief: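 Samples in DMSO added to 150 µM DPPH in ethanol, vortexed, incubated 20 min at room temperature, absorbance read at 517 nm. Activity taken from the absorbance difference versus DMSO control; vitamin E and caffeic acid references.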

[2] = Antioxidant activity assessed as ABTS radical scavenging activity after 12 hrs by ELISA; details: in the assay text read “after 6 mins” for “after 12 hrs”
Method in brief: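 ABTS dissolved in water at 7 mM, reacted with 2.45 mM potassium persulfate (final) and left 12 h in the dark at room temperature to form ABTS•+. Radical solution (A734 0.700) added to samples in EtOH, absorbance read after mixing for up to 6 min. IC50 derived; vitamin E reference.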

[3] = Antioxidant activity assessed as superoxide radical anion scavenging activity after 30 mins by microplate reader
Method in brief: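 Xanthine/xanthine oxidase system: 50 mM potassium phosphate pH 7.8, 1 mM EDTA, 0.04 mM NBT, 0.18 mM xanthine, 250 mU/mL xanthine oxidase plus sample, 30 min at 37 °C in the dark. NBT-formazan read at 560 nm, background from a no-enzyme control subtracted. IC50 derived; BHA reference.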

Row | IC50 [2] | IC50 [3] | Molecule | Activity [1]
1 | 11.4 µM | 40 µM | COC1(CC(C)=O)Oc2cc(/C=C/c3ccc(O)c(O)c3)oc(=O)c2/C1=C/c1ccc(O)c(O)c1 (stereo not given) [PHELLIGRIDIN F] | inactive
2 | 6 µM | – | VITAMIN E | –

Second part, the molecule before the results:

Row | Molecule | IC50 [2] | IC50 [3] | Activity [1]
3 | COc1cc(/C=C/c2cc3c(c(=O)o2)/C(=C/c2ccc(O)c(O)c2)C(C)(OC)O3)ccc1O (stereo not given) [METHYLINOSCAVIN B] | 13.1 µM | 38 µM | inactive
4 | COC1(C)Oc2cc(/C=C/c3ccc(O)c(O)c3)oc(=O)c2/C1=C/c1ccc(O)c(O)c1 (stereo not given) [INOSCAVIN B] | – | 95 µM | inactive
5 | COc1cc(/C=C/c2cc3c(c(=O)o2)C2(OC(C)=CC2=O)C(c2ccc(O)c(O)c2)O3)ccc1O (stereo not given) [METHYLINOSCAVIN A] | 10.7 µM | 20 µM | inactive
6 | CC1=CC(=O)C2(O1)c1c(cc(/C=C/c3ccc(O)c(O)c3)oc1=O)OC2c1ccc(O)c(O)c1 (stereo not given) [INOSCAVIN A] | – | 78 µM | inactive
7 | COc1ccc(O)c(C(C)(C)C)c1.COc1ccc(O)cc1C(C)(C)C [BUTYLATED HYDROXYANISOLE] | – | 10 µM | –
